Laboratory results published in article PMC5035373 (Diabetes Technology & Therapeutics, 2016).

Key:
[1] = tested on: patients with type 2 diabetes; assay: Safety and tolerability: adverse events, pain per visual analog scale; format: in vivo, human
Method in brief: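 All enrolled patients were analysed for safety. Injection-site reactions, AEs and SAEs were recorded on study days and later visits, with their relation to the intervention. Insertion pain was rated on a visual analog scale and preference was surveyed. Intradermal vs SC tolerability was compared within subjects by Wilcoxon paired test.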

[2] = Insulin pharmacokinetics after ID; format: in vivo, human; settings: for Insulin AUC 0–1 / Insulin AUC 0–1.5 / Insulin AUC 4–6: SD; for Cmax, median / Insulin AUC (360 min), median / Tmax, median: 0.2 U/kg
Method in brief: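 Open-label randomized crossover in type 2 diabetics (30–70 y, BMI <35, HbA1c 6.5%–10%, drug-naive or metformin only). Insulin aspart 0.2 U/kg into right lower abdomen, intradermal via MicronJet or SC via pen, 4–14 days apart, fasting or pre-standard meal. Blood at −5 min, baseline, every 10 min to 2 h, then every 30 min to 6 h. Insulin measured by immunoassay; AUC, partial AUCs, AUCID/AUCSC derived.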

[3] = ID via MicronJet needle, all patients, n = 14
[4] = ID via MicronJet needle, before standard meal test, n = 3
[5] = SC conventional needle, all patients, n = 14
[6] = SC conventional needle, before standard meal test, n = 3
[7] = SC conventional needle, fasting, n = 11

## Insulin aspart
[1]; 17 patients in safety analysis, 5 AEs in total
  Subjects experiencing AEs: 3 of 17
[1]; all 17 patients, ID and SC injections
  Local AEs (injection site reactions): No local AEs (injection site reactions) were reported
[2]; ID MicronJet, 0–1 h, fasting population n = 11, mean ± SD
  Insulin AUC 0–1: 3695.2 ± 1593.3 μU/mL/min
[2]; ID MicronJet, 0–1.5 h, fasting population n = 11, mean ± SD
  Insulin AUC 0–1.5: 4912.0 ± 2154.6 μU/mL/min
[2]; ID MicronJet, 0–1.5 h postinjection, overall population n = 14, mean ± SD
  Insulin AUC 0–1.5: 5156.3 ± 1988.7 μU/mL/min
[2]; ID MicronJet, 4–6 h, fasting population n = 11, mean ± SD
  Insulin AUC 4–6: 2027.3 ± 946.5 μU/mL/min
[2]; ID MicronJet, 4–6 h postinjection, overall population n = 14, mean ± SD
  Insulin AUC 4–6: 2054.4 ± 857.7 μU/mL/min
[2]; [3]
  Cmax, median: 80 μU/mL
  Insulin AUC (360 min), median: 9913.75 μU/mL/min
  Tmax, median: 0.583 h
[2]; [4]
  Cmax, median: 95 μU/mL
  Insulin AUC (360 min), median: 12690 μU/mL/min
  Tmax, median: 0.833 h
[2]; ID via MicronJet needle, fasting, n = 11
  Cmax, median: 79 μU/mL
[2]; [5]
  Cmax, median: 55 μU/mL
  Insulin AUC (360 min), median: 10936.25 μU/mL/min
  Tmax, median: 1.46 h
[2]; [6]
  Cmax, median: 68 μU/mL
  Insulin AUC (360 min), median: 13960 μU/mL/min
  Tmax, median: 1.17 h
[2]; [7]
  Cmax, median: 54.5 μU/mL
  Insulin AUC (360 min), median: 10,407.5 μU/mL/min
[2]; SC via NovoPen conventional needle, fasting, n = 11, type 2 diabetes
  Tmax, median: 1.5 h
[2]; SC, 0–1 h, fasting population n = 11, mean ± SD
  Insulin AUC 0–1: 2346.1 ± 609.7 μU/mL/min
[2]; SC, 0–1 h postinjection, overall population n = 14, mean ± SD, post hoc
  Insulin AUC 0–1: 2534.1 ± 737.1 μU/mL/min
[2]; SC, 0–1.5 h, fasting population n = 11, mean ± SD
  Insulin AUC 0–1.5: 3647.7 ± 904.0 μU/mL/min
[2]; SC, 0–1.5 h postinjection, overall population n = 14, mean ± SD
  Insulin AUC 0–1.5: 4035.4 ± 1255.9 μU/mL/min
[2]; SC, 4–6 h, fasting population n = 11, mean ± SD
  Insulin AUC 4–6: 2903.3 ± 1571.9 μU/mL/min
[2]; SC, 4–6 h postinjection, overall population n = 14, mean ± SD
  Insulin AUC 4–6: 2929.0 ± 1412.1 μU/mL/min
